Test system: MS2 coat protein
Assay: apparent Kd, MS2 coat protein; higher = weaker binding; RNA-MaP array; FMN 200 µM where present
Summary of the method: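 On Illumina sequencing-chip clusters, designs were transcribed by stalled E. coli RNA polymerase and titrated with SNAP-549-labelled MS2 coat protein (0.7 or 1.5 nM, doubling to 3 µM), without and then with constant ligand, in 100 mM Tris-HCl pH 7.5, 80 mM KCl, 4 mM MgCl2, BSA, DTT, yeast tRNA and Tween-20. Apparent Kd is the median of filtered per-cluster curve fits to green signal normalised to red-channel RNA signal and control-cluster median Fmax.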

[1] = designed as: OFF switch for flavin mononucleotide, no ligand
[2] = ligand present: flavin mononucleotide, designed as: OFF switch for flavin mononucleotide
[3] = designed as: ON switch for flavin mononucleotide, no ligand
[4] = ligand present: flavin mononucleotide, designed as: ON switch for flavin mononucleotide

Sequence | apparent Kd [1] [µM] | apparent Kd [2] [µM] | apparent Kd [3] [µM] | apparent Kd [4] [µM]
CUGUACUGAGGAUAUACAUGAGGAUCACCCAUGUGUUCGAUACUAGUGAGGUCGAUUAGUAGAAGGCAGUACAG | 0.023 | 0.242 | – | –
AAGAAAUGGGAGUGAUUUGGUUCCGAGGAUAUAGGCAUCGGUACAUGAGGAUCACCCAUGUUCGACUAGAAGGCGGACGGGUCC | – | – | 0.169 | 0.0204
GCCGCCCGAUCUGGCUUUUGGGCUAGAAGGGCAUAUGUGGUCCAGGACAUGAGGAUCACCCAUGUGCAGGAUAUAGCCCACCAC | 0.0137 | 0.0241 | – | –
UUAAAUCGAAACAUGAGGAUCACCCAUGUGUUGUGGUUAAUAUAGGAUAUGUGUAUACUUUUAUGACAGAAGGAUGAUAAUACU | – | – | 0.0155 | 0.0126
UGACGGCACACAGGAUAUAGCGCAGAAAGUACGCUAGAAGGGUGAGCACUCGUCCGGGCACAUGAGGAUCACCCAUGUCGUCGA | – | – | 0.204 | 0.472
GCAGCGUAUGUAGGAUAUCGGUCAGAUUCUGAUCGAGAAGGACAUGAGGAUCACCCAUGUAAAUUACCGACUUUGUCGGGCUGC | 0.00673 | 0.00818 | – | –
UGGGCGAGCCCAGUACUCACACAUGAGGAUCACCCAUGUGACGAGGAUAUAGACAGCGAUGCGUGCUAGAAGGCGUCACGGUAG | 0.0109 | 0.0353 | – | –
GCCGGAUUUGUGAGGAUAUACCUAUGGAUACAUAGGUAGAAGGCACAUGAGGAUCACCCAUGUUCCUCACCGGC | 0.033 | 0.288 | – | –
GUUAUUGACAAGAAGGCAAACAUGAGGAUCACCCAUGUUCUACAUGGAUAUUGAGGAUAUUGCCAAUACAUGAGGAUCACCCAG | 0.063 | 0.0688 | – | –
AAAAAAAAAAGACAGGAUAUCCAAAAAAAAACAUGAGGAUCACCCAUGUAAAAAAAAAAAAAAUGGGAGAAGGGUCAAAAAAAAAA | – | – | 0.0632 | 0.0321
UAAAGACAUGAGGAUCACCCAUGUGAGGAUAUCGGAGAUAACGGAACAUCAAGUUCGGCGAGAAGGCACAGGAA | 0.0539 | 0.0581 | – | –
GAGAAGUCAGGAUAUGCAUGGCGGGACUUGCGUCGUGGCGUGCAGAAGGGACAUGAGGAUCACCCAUGUGGAGA | 0.125 | 0.291 | – | –
UUAAUUAACAAGAAGGCUAACAUGAGGAUCACCCAUGUUGUACAUGGAUAUAGAGGAUAUUGCUAAUAAUUAUUUAUCAUAAUU | 0.0256 | 0.019 | – | –
UGUUUUUAUGUAAGGAUAUGGGUUUGGUUGCGGGCUUAGAAGGUACAUGAGGAUCACCCAUGUAUUUUGUGCAU | 0.0316 | 0.0355 | – | –
CGUAGGUAGCUGGAGGAUAUUCGAGUGGUAACAUGAGGAUCACCCAUGUGGUGAGAGGAACAUGAGGAGAAGGCUAGCUGCCUGC | – | – | 1.29 | 1.53
CCCACGAAAGUCGAACGAUGUAGCAGAAGGACAUGAGGAUCACCCAUGUCAGCUGUAACAGCCAUGUAGGAUAUGCUACAUGGG | 0.00605 | 0.00577 | – | –
AUCAGCUCGUCAGGAUAUACAUCACUGCGUCAGCAGUGUGGUAAGAUCACAUGAGGAUCACCCAUGUAGAAGGGACGAGCUGAU | 0.0139 | 0.252 | – | –
UGAUAGGACAGAGGAUAUACAGAUAGGAUCUACUAUCAAACAUUCCUGACAUGAGGAUCACCCAUGUAGAAGGCUGUCCUAUCU | 0.0219 | 0.0728 | – | –
AGAAAGUGAGGAUAUACGAAACCAGCCUAAAUGGCUGGAAAGUAGAAGGCACAUGAGGAUCACCCAUGUAAAGA | 0.0244 | 0.0316 | – | –

Sequence | apparent Kd [1] [µM] | apparent Kd [2] [µM] | apparent Kd [3] [µM] | apparent Kd [4] [µM]
AUGAGGUCAGGAUAUGCAUGGCGGGACUUGCGUCGUGGCGUGGAGAAGGGACAUGAGGAUCACCCAUGUGGAGC | 0.0566 | 0.0647 | – | –
CCAGGCUUCGAGAAGGACAUGAGGAUCACCCAUGUGCGUGUGAAGCAGCCGUGAGGCUGCAUCAUGUAGGAUAUCGGAGUCUGU | 0.0722 | 0.391 | – | –
UGUAUACAUGAGGAUCACCCAUGUCAACGUAGUCGAGGAUAUGGGCAGCCGUGAGGCGUACUAGAAGGCGAAGAGG | – | – | 0.337 | 0.11
UACAUGAGGAUCACCCAUGUUUUGUCGUGUAUGGUAUUUAUCUAGGAUAUCAAUUGAUUUAAUUAUGAGAAGGAGAAUAUUAAU | 0.0365 | 0.0307 | – | –
GACUGCCGAGGAUAUACAUGAGGAUCACCCAUGUGCUUCAGCAUUUUUUAAUGCAUGGGUAGAAGGCGGUAGUU | 0.0354 | 0.0607 | – | –
UCUGCCGCCGUGAGGAUAUGCCCAAAUAAAAGCGGGCAGAAGGCACAUGAGGAUCACCCAUGUCCUGCGGUUUU | 0.0221 | 0.0936 | – | –
CUGCCGUAGGAGAAGGACGGCGGGUUAUUUUUGUACAUGAGGAUCACCCAUGUAGGAUAUCCUACGUCAGGCGGCCUACUACAG | 0.0137 | 0.0198 | – | –
GUGUAGGCAGGAUAUACAUGAGGAUCACCCAUGUGAAUAAGAUAGAAUAAGAUAAAGUGUAGAAGGGUUAGUGU | 0.0407 | 0.0324 | – | –
GCGGGAUGAGUCGUUGGUUCACAUGAGGAUCACCCAUGUAGGGAGGAUAUACAUCUGGUCCCGGAGUAGAAGGCCCUACAUCGG | 0.163 | 0.107 | – | –
AGCGUCGGCACAGGAUAUGAGAUGCCGGCAGACAUGAGGAUCACCCAUGUAAGCGAACCAGGCAGUCAGAAGGGUGAUCGACAA | – | – | 0.0563 | 0.0217
AACUCACAUGAGGAUCACCCAUGUGAGGAUAUAUAAAUAUAUAUGUUAUUGUAUGUUUGUAGAAGGCGCGUGAU | 0.0386 | 0.0431 | – | –
GUAUCGUGAGGAUAUCAUGAUUGACUUAAUUUAUGUCAGCGUGAGAAGGCACAUGAGGAUCACCCAUGUGAUUA | 0.0228 | 0.0548 | – | –
AAGAAGUAAGGAUAUGCAUGGCGGGACUUGCGUCGUGGCGUGCAGAAGGUACAUGAGGAUCACCCAUGUAAAGA | 0.0272 | 0.0154 | – | –
UAUUUGCAAGGAUAUGAUUUAAGUAACAUGAGGAUCACCCAUGUUUAUCCGUUGUUAUGUUCAGAAGGUGCGUGAU | 0.0508 | 0.0724 | – | –
CGUAUGUCAGGAUAUGCGUAUGCCGCUCGGGACGAGCGGCAGCAGAAGGGACAUGAGGAUCACCCAUGUUCGGG | 0.075 | 0.0727 | – | –
GAUUGACAUGAGGAUCACCCAUGUGAGGAUAUCGGCCGGACCUUGUUAGCUUCCAUCGUGAGAAGGCACAUAGG | 0.0305 | 0.0315 | – | –
AUUGUAUAGGAAGGAUAUAGAAUAUUAUUUUAACAUGAGGAUCACCCAUGUAACCUUAUGUGUAGCUAGAAGGUCCGUUUAUUA | 0.11 | 0.162 | – | –
GGCGGUCGGGAGGAUAUUCGGGCUGUUUGGCUUGGAGAAGGCUCGACAUGAGGAUCACCCAUGUUAGUGUUCUU | 0.0739 | 0.506 | – | –
AUAUCCUAGAUAGGAUAUACUGAGGUUGAAUGGGUAGAAGGAUCGUUAGGGUAGACUACAUGAGGAUCACCCAUGUUGUUUAUU | – | – | 0.0431 | 0.0401

Sequence | apparent Kd [1] [µM] | apparent Kd [2] [µM] | apparent Kd [3] [µM] | apparent Kd [4] [µM]
UGUCUUUGCACAGGAUAUCAUACAUGAGGAUCACCCAUGUCUAUAAAACAAUGAGAAGGGUGCGUGAUGUGGGCUGCUAUAGCG | – | – | 0.0247 | 0.0083
CGAUGUUAUGUCAGGAUAUGCGUUGCGAAAGCAAUGUAGAAGGGACAUGAGGAUCACCCAUGUGCUAACCAUCG | 0.0187 | 0.0511 | – | –
AAAGCAAUGUCAUGCUCACCGGACAGAAGGCAAUGUGGGCAGCCCGACAUGAGGAUCACCCAUGUUGAGGAUAUGUCCCGUCCU | 0.00253 | 0.00254 | – | –
UCAGGUCGGGAAGGAUAUCGGCCGCGAAGAGCUCGAGAAGGUCCCGACAUGAGGAUCACCCAUGUUGAAGGGUCCUAACGUGCC | 0.158 | 0.0934 | – | –
AUUUAGUGCGAGAAGGCGUGGUCACAUGAGGAUCACCCAUGUCAGUACACGAGGAUAUCGAUUCGCUAUGUAAACAUAUGCGAC | – | – | 0.0668 | 0.00662
UAUUACCUAGGAUAUACAUGAGGAUCACCCAUGUCACGGGUCAACUUGUCCUACGCGUGUAGAAGGAGGGACCC | 0.021 | 0.0214 | – | –
UAUAAAAUAGGAUGACAUGAGGAUCACCCAUGUUGCGCGAGGAGAAGGCCCAUUCGGCAACUAUGGGAGGAUAUCCAUCGCCUG | – | – | 0.0665 | 0.0241
GCCAUCGUAUGAGGAUAUGGCACCGAAACGGUGCCAGAAGGCAUGUCGAUAGACAUGAGGAUCACCCAUGUAUUAACGAUGGCA | – | – | 1.12 | 0.117
CCCUCACAUGAGGAUCACCCAUGUCAGGAUAUCUAGUCAGAUAGUGUAGCACUAAUGAAGAGAAGGGACGUAUA | 0.0182 | 0.0239 | – | –
GAUUUGUGAGGAUAUACAUGAGGAUCACCCAUGUGUGUCCAUACGCGUGAGUCUUCGUGUAGAAGGCGCGGGUC | 0.0155 | 0.0159 | – | –
GGUACUCAAAGAGUACCAAUACGAACAUGAGGAUCACCCAUGUAGGAUAUGCUACUCAAAGAGUAGCAGAAGGAUAUGUGUCUA | 0.0165 | 0.0175 | – | –
AUCAGCUCGUCAGGAUAUACGUGACUGCGUCAGCAGUGUGGUAAGAUCACAUGAGGAUCACCCAUGUAGAAGGGACGAGCUGAU | 0.0532 | 0.58 | – | –
UGGUGUGAAGGAUAUACAUGAGGAUCACCCAUGUAUGUGGUGUGUGUUGAGGUGGAGGGUAGAAGGUCAGGUGG | 0.0382 | 0.0395 | – | –
GUAAAGUGAGGAUAUGGUAAAUUAAUUAUUAAUUAAUUAAUCCAGAAGGCACAUGAGGAUCACCCAUGUAAUUG | – | 0.0391 | – | –
UGAUCGAGAGAUCUUAGAUUCUGGUAGGAUAUACAUAAUGUAAUAUAGACAUGAGGAUCACCCAUGUAGAAGGACUAGAGUCUA | 0.00849 | 0.0243 | – | –
UGGUACUAGGGAGGAUAUGGGAAGAUACAUGAGGAUCACCCAUGUUGAAGAAUGCCGAGAGGCAACUAGAAGGCCCUAGUACCU | – | – | 0.137 | 0.00913
GGAUAGGACAGAGGAUAUACGUGCUAGAGAUACUAGCAAAAUUUACUCACAUGAGGAUCACCCAUGUAGAAGGCUGUCCUAUCG | 0.00509 | 0.0222 | – | –
GCGUAACAUGAGGAUCACCCAUGUACUCGAGAAAUCGAGUGUAGAAGGGUGACCGGUCGUUUGGCACAGGAUAUACACGCUGUG | – | – | 0.0311 | 0.0141

From the EternaBench riboswitch data
